Test results: ChEMBL document CHEMBL2346664, “Synthesis, characterization and in vitro anticancer evaluation of novel 1,2,4-triazolin-3-one derivatives” (2013)

Key:
Assay type in all cases: functional
786-0 [1] = experiment: Growth inhibition of human 786-0 cells after 48 hrs by sulforhodamine B assay; details: 786-0, 48 h
Method in brief: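 NCI 60-cell-line five-dose screen at 0.01, 0.1, 1, 10 and 100 µM final. Cells were plated at 5,000–40,000/well and grown 24 h at 37 °C, 5% CO2, then exposed to drug continuously for 48 h. Adherent cells were fixed with cold TCA (10% final) and stained with SRB; absorbance read at 515 nm. GI50 is the concentration where [(Ti-Tz)/(C-Tz)]×100 = 50, with Tz plates fixed at drug addition.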

SK-OV-3 = experiment: Growth inhibition of human SKOV3 cells assessed as cell growth at 10 '-6 M after 48 hrs by sulforhodamine B assay; details: SK-OV-3, 48 h, read-out: Activity
PC-3 = experiment: Growth inhibition of human PC3 cells after 48 hrs by sulforhodamine B assay; details: PC-3, 48 h
SNB-75 [2] = experiment: Growth inhibition of human SNB75 cells assessed as cell growth at 10 '-5 M after 48 hrs by sulforhodamine B assay; details: SNB-75, 48 h, read-out: Activity
HL-60(TB) = experiment: Growth inhibition of human HL-60(TB) cells assessed as cell growth at 10 '-8 M after 48 hrs by sulforhodamine B assay; details: HL-60, 48 h, read-out: Activity
Method in brief: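 Five-dose NCI protocol with final concentrations of 0.01–100 µM and drug diluted from a DMSO stock (400× the top concentration) in medium with gentamicin. Cells were pre-incubated 24 h, then exposed 48 h at 37 °C. Suspension cells were fixed with 16% final TCA, SRB-stained and read at 515 nm. Percentage growth at each level was [(Ti−Tz)/(C−Tz)]×100, or [(Ti−Tz)/Tz]×100 when Ti < Tz.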

[3] = Growth inhibition of human EKVX cells assessed as cell growth at 10 '-4 M after 48 hrs by sulforhodamine B assay; details: read-out: Activity
786-0 [4] = experiment: Growth inhibition of human 786-0 cells assessed as cell growth at 10 '-6 M after 48 hrs by sulforhodamine B assay; details: 786-0, 48 h, read-out: Activity
Method in brief: (§1)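 Percent growth at each of the five concentrations of the 48 h continuous-exposure NCI SRB screen. Drug stocks were in DMSO at 400× the top final concentration and diluted in medium with gentamicin. Growth was calculated as [(Ti-Tz)/(C-Tz)]×100 when Ti ≥ Tz, or [(Ti-Tz)/Tz]×100 when Ti < Tz. Tz plates were fixed at drug addition; untreated wells served as control. Absorbance was read at 515 nm.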

SF-539 = experiment: Growth inhibition of human SF539 cells assessed as cell growth at 10 '-8 M after 48 hrs by sulforhodamine B assay; details: SF-539, 48 h, read-out: Activity
NCI-H322M = experiment: Growth inhibition of human NCI-H322M cells assessed as growth inhibition at 10 uM after 48 hrs by sulforhodamine B assay; details: read-out: GI
NCI-H522 = experiment: Growth inhibition of human NCI-H522 cells assessed as cell growth at 10 '-6 M after 48 hrs by sulforhodamine B assay; details: NCI-H522, 48 h, read-out: Activity
SNB-75 [5] = experiment: Growth inhibition of human SNB75 cells assessed as cell growth at 10 '-4 M after 48 hrs by sulforhodamine B assay; details: SNB-75, 48 h, read-out: Activity
MCF7 [6] = experiment: Growth inhibition of human MCF7 cells assessed as growth inhibition at 10 uM after 48 hrs by sulforhodamine B assay; details: MCF7, 48 h, read-out: GI
[7] = Growth inhibition of human NCI-ADR-RES cells assessed as cell growth at 10 '-8 M after 48 hrs by sulforhodamine B assay; details: read-out: Activity
NCI-H460 [8] = experiment: Growth inhibition of human NCI-H460 cells assessed as cell growth at 10 '-5 M after 48 hrs by sulforhodamine B assay; details: NCI-H460, 48 h, read-out: Activity
ACHN = experiment: Growth inhibition of human ACHN cells assessed as growth inhibition at 10 uM after 48 hrs by sulforhodamine B assay; details: read-out: GI
Method in brief: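 Percent growth inhibition from the single 10^-5 M NCI-60 screen, reported as 100 minus growth percent. Growth percent was measured after 48 h drug exposure at 37 °C, 5% CO2, using TCA fixation, SRB staining and absorbance at 515 nm, against untreated controls and time-zero plates.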

MDA-MB-468 = experiment: Growth inhibition of human MDA-MB-468 cells assessed as growth inhibition at 10 uM after 48 hrs by sulforhodamine B assay; details: MDA-MB-468, 48 h, read-out: GI
IGROV-1 = experiment: Growth inhibition of human IGROV1 cells assessed as cell growth at 10 '-4 M after 48 hrs by sulforhodamine B assay; details: IGROV-1, 48 h, read-out: Activity
SW-620 [9] = experiment: Growth inhibition of human SW620 cells assessed as cell growth at 10 '-5 M after 48 hrs by sulforhodamine B assay; details: SW-620, 48 h, read-out: Activity
SK-MEL-2 = experiment: Growth inhibition of human SK-MEL-2 cells assessed as cell growth at 10 '-7 M after 48 hrs by sulforhodamine B assay; details: SK-MEL-2, 48 h, read-out: Activity
SF-268 = experiment: Growth inhibition of human SF268 cells assessed as cell growth at 10 '-6 M after 48 hrs by sulforhodamine B assay; details: SF-268, 48 h, read-out: Activity
MCF7 [10] = experiment: Growth inhibition of human MCF7 cells assessed as cell growth at 10 '-7 M after 48 hrs by sulforhodamine B assay; details: MCF7, 48 h, read-out: Activity
SF-295 = experiment: Growth inhibition of human SF295 cells assessed as cell growth at 10 '-5 M after 48 hrs by sulforhodamine B assay; details: SF-295, 48 h, read-out: Activity
OVCAR-4 = experiment: Growth inhibition of human OVCAR4 cells assessed as cell growth at 10 '-5 M after 48 hrs by sulforhodamine B assay; details: OVCAR-4, 48 h, read-out: Activity
U-251 = experiment: Growth inhibition of human U251 cells assessed as cell growth at 10 '-7 M after 48 hrs by sulforhodamine B assay; details: U-251, 48 h, read-out: Activity
NCI-H460 [11] = experiment: Growth inhibition of human NCI-H460 cells after 48 hrs by sulforhodamine B assay; details: NCI-H460, 48 h
A549 = experiment: Growth inhibition of human A549 cells assessed as cell growth at 10 '-7 M after 48 hrs by sulforhodamine B assay; details: A549, 48 h, read-out: Activity; method in brief: as §1
SW-620 [12] = experiment: Growth inhibition of human SW620 cells assessed as cell growth at 10 '-7 M after 48 hrs by sulforhodamine B assay; details: SW-620, 48 h, read-out: Activity
M14 = experiment: Growth inhibition of human M14 cells assessed as cell growth at 10 '-7 M after 48 hrs by sulforhodamine B assay; details: M14, 48 h, read-out: Activity
[13] = read-out: LD50 (the source's name)

## Cc1nn(-c2ccc(Cl)cc2)c(=O)n1CCN1CCOCC1
786-0 [1]
  GI50: 5.75 µM
786-0 [1]; read-out: pLC50 (the source's name) (converted)
  CC50: > 100 µM
786-0 [1]; read-out: pTGI
  TGI: > 100 µM

## Cc1cc(=O)oc2cc(OCCn3c(C)nn(-c4ccc(Cl)cc4)c3=O)ccc12
SK-OV-3
  growth at 1 µM: 88%
PC-3
  GI50: 8.13 µM
  TGI: > 1 µM
PC-3; [13]
  CC50: > 1 µM
SNB-75 [2]
  growth at 10 µM: 5%
HL-60(TB)
  growth at 0.01 µM: 101%
[3]
  growth at 100 µM: 55%
786-0 [4]
  growth at 1 µM: 97%
SF-539
  growth at 0.01 µM: 102%
NCI-H322M
  inhibition of growth at 10 µM: 41.3%
NCI-H522
  growth at 1 µM: 87%
SNB-75 [5]
  growth at 100 µM: -25%
MCF7 [6]
  inhibition of growth at 10 µM: 84.2%
[7]
  growth at 0.01 µM: 102%
NCI-H460 [8]
  growth at 10 µM: 9%
ACHN
  inhibition of growth at 10 µM: 58.1%
MDA-MB-468
  inhibition of growth at 10 µM: 83.9%
IGROV-1
  growth at 100 µM: 41%
SW-620 [9]
  growth at 10 µM: 16%
SK-MEL-2
  growth at 0.1 µM: 107%
SF-268
  growth at 1 µM: 87%
MCF7 [10]
  growth at 0.1 µM: 93%
SF-295
  growth at 10 µM: 39%
OVCAR-4
  growth at 10 µM: -1%
U-251
  growth at 0.1 µM: 97%
NCI-H460 [11]
  GI50: 2.8 µM
  TGI: > 1 µM
NCI-H460 [11]; [13]
  CC50: > 1 µM
A549
  growth at 0.1 µM: 98%
SW-620 [12]
  growth at 0.1 µM: 98%
M14
  growth at 0.1 µM: 101%
